These results are taken from ChEMBL document CHEMBL1255268, “Antimicrobial activities of Ceftaroline and ME1036 tested against clinical strains of community-acquired methicillin-resistant Staphylococcus aureus” (2008).

Format in all cases: functional
The test system of assay [1] is Staphylococcus aureus. Description: Antimicrobial activity against community-acquired methicillin resistant Staphylococcus aureus expressing PVL and mec type IV gene by broth microdilution method. Put shortly: (§1)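 Reference broth microdilution MICs per CLSI, with CLSI interpretive criteria (M100-S17) used for susceptible/resistant categories. Panel: 152 CA-MRSA clinical isolates from human infections, collected 2000–2005 at 47 US medical centres. Strains typed by multiplex PCR for SCCmec type (mecA as internal control), with products run on 2% agarose in Tris-acetate-EDTA and stained with ethidium bromide.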

Assay [2] deals with Staphylococcus aureus. Description: Antimicrobial activity against community-acquired methicillin resistant Staphylococcus aureus expressing PVL gene and mec type IV gene assessed as susceptible strains by broth microdilution method. In short, it runs like this:
as §1

Assay [3] concerns Staphylococcus aureus. The assay can be described thus: Antimicrobial activity against community-acquired methicillin resistant Staphylococcus aureus expressing PVL and mec type IV gene assessed as resistant strains by broth microdilution method. In short, it runs like this:
as §1

SMILES strings stand for the structures. In brackets after ≈: the same amount, converted by molar mass.

As to `C[C@@H](O)[C@H]1C(=O)N2C(C(=O)O)=C(SCCNC=N)C[C@H]12` [IMIPENEM ANHYDROUS], in assay [1], the MIC is at most 0.5 µg/mL, the MIC50 was at most 0.5 µg/mL and the MIC90 was at most 0.5 µg/mL. Moreover, the Activity in assay [2] was 100%. In addition, in assay [3], the Activity was 0%.

Consider `CC[C@H]1OC(=O)[C@H](C)[C@@H](O[C@H]2C[C@@](C)(OC)[C@@H](O)[C@H](C)O2)[C@H](C)[C@@H](O[C@@H]2O[C@H](C)C[C@H](N(C)C)[C@H]2O)[C@](C)(O)C[C@@H](C)C(=O)[C@H](C)[C@@H](O)[C@]1(C)O` [ERYTHROMYCIN], for which, in assay [1], the MIC50 was above 8 µg/mL and the MIC90 was above 8 µg/mL. Also, the Activity in assay [2] was 1.3%. In addition, the Activity in assay [3] is recorded as 98%.

In assay [1], `CN(C)[C@@H]1C(O)=C(C(N)=O)C(=O)[C@@]2(O)C(O)=C3C(=O)c4c(O)cccc4[C@@](C)(O)[C@H]3C[C@@H]12` [TETRACYCLINE] yielded an MIC of at most 0.5 µg/mL, an MIC50 of at most 0.5 µg/mL and an MIC90 of at most 0.5 µg/mL. In addition, the Activity in assay [2] is 94.7%. Moreover, the Activity in assay [3] worked out at 4.6%.

In assay [1], `CN[C@H](CC(C)C)C(=O)N[C@H]1C(=O)N[C@@H](CC(N)=O)C(=O)N[C@H]2C(=O)N[C@H]3C(=O)N[C@H](C(=O)N[C@H](C(=O)O)c4cc(O)cc(O)c4-c4cc3ccc4O)[C@H](O)c3ccc(c(Cl)c3)Oc3cc2cc(c3O[C@@H]2O[C@H](CO)[C@@H](O)[C@H](O)[C@H]2O[C@H]2C[C@](C)(N)[C@H](O)[C@H](C)O2)Oc2ccc(cc2Cl)[C@H]1O` [VANCOMYCIN] displayed an MIC50 of 1 µg/mL (≈ 0.69 µM) and an MIC90 of 1 µg/mL (≈ 0.69 µM). Moreover, in assay [2], the Activity was determined as 100%. Besides, the Activity in assay [3] was determined as 0%.

For `C[C@H]1COc2c(N3CCN(C)CC3)c(F)cc3c(=O)c(C(=O)O)cn1c23.C[C@H]1COc2c(N3CCN(C)CC3)c(F)cc3c(=O)c(C(=O)O)cn1c23.O` [LEVOFLOXACIN], in assay [1], the MIC50 was determined as 0.25 µg/mL and the MIC90 is 0.5 µg/mL. In assay [2], the Activity worked out at 92.8%. In assay [3], the Activity came to 7.2%.

Take `CCC[C@@H]1C[C@@H](C(=O)N[C@@H]([C@H]2O[C@H](SC)[C@H](O)[C@@H](O)[C@H]2O)[C@H](C)Cl)N(C)C1` [CLINDAMYCIN]: in assay [1], the minimum inhibitory concentration (MIC) was at most 0.25 µg/mL, the MIC50 is at most 0.25 µg/mL and the MIC90 was at most 0.25 µg/mL. Besides, the Activity in assay [2] worked out at 100%. Moreover, the Activity in assay [3] worked out at 0%.

`C[C@@H](O)[C@H]1C(=O)N2C(C(=O)[O-])=C(c3cn4cnc(C(=O)c5ccc[n+](CC(N)=O)c5)c4s3)[C@H](C)[C@H]12`: in assay [1], the MIC50 was found to be 0.12 µg/mL (≈ 0.242 µM) and the MIC90 came out at 0.25 µg/mL (≈ 0.505 µM).

`CO/N=C(\C(=O)N[C@@H]1C(=O)N2C(C(=O)O)=C(CSc3nc(=O)c(O)nn3C)CS[C@H]12)c1csc(N)n1` [CEFTRIAXONE]: in assay [1], the MIC50 was 32 µg/mL (≈ 57.7 µM) and the MIC90 is above 32 µg/mL. For the same compound, the Activity in assay [2] is recorded as 0%. Also, the Activity in assay [3] was 98.7%.

In assay [1], `CCCCCCCCCC(=O)N[C@@H](Cc1c[nH]c2ccccc12)C(=O)N[C@H](CC(N)=O)C(=O)N[C@@H](CC(=O)O)C(=O)N[C@@H]1C(=O)NCC(=O)N[C@@H](CCCN)C(=O)N[C@@H](CC(=O)O)C(=O)N[C@H](C)C(=O)N[C@@H](CC(=O)O)C(=O)NCC(=O)N[C@H](CO)C(=O)N[C@@H]([C@H](C)CC(=O)O)C(=O)N[C@@H](CC(=O)c2ccccc2N)C(=O)O[C@@H]1C` displayed a minimum inhibitory concentration (MIC) of 0.25 µg/mL (≈ 0.154 µM), an MIC50 of 0.25 µg/mL (≈ 0.154 µM) and an MIC90 of 0.5 µg/mL (≈ 0.309 µM). Besides, the Activity in assay [2] amounted to 100%. In addition, the Activity in assay [3] came to 0%.

Regarding `CC(=O)NC[C@H]1CN(c2ccc(N3CCOCC3)c(F)c2)C(=O)O1` [LINEZOLID], in assay [1], the MIC50 is 2 µg/mL (≈ 5.93 µM) and the MIC90 was 2 µg/mL (≈ 5.93 µM). Besides, the Activity in assay [2] is 100%.

`C[C@@H](O)[C@H]1C(=O)N2C(C(=O)O)=C(S[C@@H]3CN[C@H](C(=O)N(C)C)C3)[C@H](C)[C@H]12` [MEROPENEM]: in assay [1], the MIC50 is 2 µg/mL (≈ 5.22 µM) and the MIC90 was determined as 2 µg/mL (≈ 5.22 µM). For the same compound, the Activity in assay [2] worked out at 98%. Besides, the Activity in assay [3] is reported as 0%.

As usually defined, the MIC is the lowest concentration that inhibits growth of the organism. Usually MIC50 stands for the lowest concentration that inhibits either 50% of growth or 50% of the strains tested, depending on the study. Lower therefore signals higher susceptibility. For orientation: MIC90 means an inhibitory concentration at the 90% level, which refers to growth in some studies and to a panel of isolates in others.
